Assay results from ChEMBL document CHEMBL4118190, “An SAR study of hydroxy-trifluoromethylpyrazolines as inhibitors of Orai1-mediated store operated Ca2+ entry in MDA-MB-231 breast cancer cells using a convenient Fluorescence Imaging Plate Reader assay” (Bioorg Med Chem, 2018).
Converted amounts (≈) assume the structure as drawn. Blank lines part the entries; values can stand above or below the molecule they belong to. The source made the active and inactive calls. No cut-off for these calls is given here.

What was measured:
[1] = Half life in human liver microsomes; type: ADME, microsome
[2] = biological target: Voltage-dependent L-type calcium channel subunit alpha-1C (Homo sapiens, UniProt Q13936); assay: Inhibition of Cav1.2 (unknown origin) up to 100 uM
Voltage-dependent L-type calcium channel subunit alpha-1C, sequence (Q13936 whole entry): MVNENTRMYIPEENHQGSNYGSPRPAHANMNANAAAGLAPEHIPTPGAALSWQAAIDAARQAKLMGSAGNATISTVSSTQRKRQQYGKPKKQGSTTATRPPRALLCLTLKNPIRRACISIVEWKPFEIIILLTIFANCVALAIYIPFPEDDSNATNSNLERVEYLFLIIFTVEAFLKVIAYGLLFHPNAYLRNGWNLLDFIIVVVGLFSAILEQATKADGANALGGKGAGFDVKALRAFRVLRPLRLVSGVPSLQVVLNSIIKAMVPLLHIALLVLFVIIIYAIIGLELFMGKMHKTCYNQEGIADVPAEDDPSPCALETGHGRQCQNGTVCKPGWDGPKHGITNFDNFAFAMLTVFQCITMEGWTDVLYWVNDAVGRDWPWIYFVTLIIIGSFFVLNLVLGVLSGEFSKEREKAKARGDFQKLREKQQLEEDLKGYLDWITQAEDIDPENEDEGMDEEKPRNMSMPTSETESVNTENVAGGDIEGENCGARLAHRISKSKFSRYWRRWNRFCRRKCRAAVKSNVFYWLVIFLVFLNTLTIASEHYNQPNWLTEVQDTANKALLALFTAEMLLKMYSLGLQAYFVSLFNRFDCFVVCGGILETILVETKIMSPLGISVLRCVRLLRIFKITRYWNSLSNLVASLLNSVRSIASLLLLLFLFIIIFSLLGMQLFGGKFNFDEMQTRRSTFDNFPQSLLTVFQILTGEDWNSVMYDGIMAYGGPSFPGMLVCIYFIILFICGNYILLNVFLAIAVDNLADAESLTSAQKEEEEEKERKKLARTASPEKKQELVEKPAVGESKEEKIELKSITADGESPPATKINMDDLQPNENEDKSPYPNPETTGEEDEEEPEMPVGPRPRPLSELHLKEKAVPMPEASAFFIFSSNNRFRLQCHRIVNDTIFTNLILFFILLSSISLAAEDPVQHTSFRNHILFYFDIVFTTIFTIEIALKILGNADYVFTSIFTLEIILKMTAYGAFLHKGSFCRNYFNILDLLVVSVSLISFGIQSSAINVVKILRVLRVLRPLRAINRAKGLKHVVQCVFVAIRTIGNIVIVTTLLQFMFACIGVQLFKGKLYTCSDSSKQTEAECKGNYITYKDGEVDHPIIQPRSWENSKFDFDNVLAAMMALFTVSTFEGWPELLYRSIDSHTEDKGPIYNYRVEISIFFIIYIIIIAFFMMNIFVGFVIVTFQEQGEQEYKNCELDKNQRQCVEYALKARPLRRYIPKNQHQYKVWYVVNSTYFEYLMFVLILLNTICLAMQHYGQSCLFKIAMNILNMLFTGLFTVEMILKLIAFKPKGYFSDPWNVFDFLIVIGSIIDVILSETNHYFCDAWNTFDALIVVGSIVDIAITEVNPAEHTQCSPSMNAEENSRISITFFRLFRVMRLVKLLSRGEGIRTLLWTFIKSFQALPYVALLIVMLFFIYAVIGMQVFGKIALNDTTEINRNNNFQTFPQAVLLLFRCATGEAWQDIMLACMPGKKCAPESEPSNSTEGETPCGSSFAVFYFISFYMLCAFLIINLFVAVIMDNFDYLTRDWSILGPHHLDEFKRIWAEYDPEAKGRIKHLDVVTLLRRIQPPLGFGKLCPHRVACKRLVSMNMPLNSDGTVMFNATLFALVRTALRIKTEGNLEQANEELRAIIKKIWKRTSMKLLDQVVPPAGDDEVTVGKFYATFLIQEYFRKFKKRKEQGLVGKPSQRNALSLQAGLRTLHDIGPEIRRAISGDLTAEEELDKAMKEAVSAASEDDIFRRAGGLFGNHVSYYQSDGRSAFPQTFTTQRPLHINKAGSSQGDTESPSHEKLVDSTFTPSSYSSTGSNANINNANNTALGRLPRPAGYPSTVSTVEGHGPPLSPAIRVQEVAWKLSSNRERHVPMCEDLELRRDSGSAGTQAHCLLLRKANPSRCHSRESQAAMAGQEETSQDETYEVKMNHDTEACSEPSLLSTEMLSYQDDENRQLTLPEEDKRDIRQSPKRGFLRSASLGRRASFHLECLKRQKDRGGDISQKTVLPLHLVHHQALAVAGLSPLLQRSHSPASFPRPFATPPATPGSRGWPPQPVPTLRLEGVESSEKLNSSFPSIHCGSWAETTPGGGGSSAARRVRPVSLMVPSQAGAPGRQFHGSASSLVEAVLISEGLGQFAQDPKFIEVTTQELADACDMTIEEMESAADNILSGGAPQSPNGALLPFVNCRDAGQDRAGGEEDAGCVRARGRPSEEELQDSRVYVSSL

MDA-MB-231 = assay: Inhibition of endoplasmic reticulum calcium channel in human MDA-MB-231 cells assessed as reduction in endoplasmic reticulum intracellular calcium release at 100 uM pretreated for 15 mins followed by SERCA inhibitor CPA addition measured after 700 secs by PBX dye based FLIPR assay relative to control; type: cell-based
How it was run: (§1)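 Same MDA-MB-231 PBX-dye FLIPR protocol: 15 min compound pretreatment at room temperature, then BAPTA (500 µM) and CPA (10 µM) to deplete ER stores. Peak 1 height after CPA addition (ER Ca2+ release) expressed as % inhibition relative to the DMSO control. Excitation 470–495 nm, emission 515–575 nm.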

[3] = biological target: Voltage-dependent N-type calcium channel subunit alpha-1B (Homo sapiens) (UniProt Q00975); assay: Inhibition of Cav2.2 in human SH-SY5Y cells assessed as reduction in KCl/CaCl2-induced calcium flux up to 100 uM pretreated for 300 secs followed by KCl/CaCl2 addition measured in presence of nifedipine by calcium 4-dye based FLIPR assay; type: cell-based
How it was run: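 SH-SY5Y cells plated at 50,000/well and used 48 h later. Loaded 30 min at 37 °C/5% CO2 with Calcium 4 dye in PSS containing 1.8 mM CaCl2. Nifedipine 10 µM present. Compound added 300 s before stimulation with KCl (90 mM)/CaCl2 (5 mM). Calcium flux read on FLIPR.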

[4] = biological target: T1, Calcium release-activated calcium channel protein 1 (Homo sapiens, UniProt Q96D31); assay: Inhibition of […] Orai1-medited store operated calcium entry in human MDA-MB-231 cells at 10 uM pretreated for 15 mins followed by BAPTA addition by PBX dye based FLIPR assay relative to control; type: cell-based
How it was run: (§2)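 MDA-MB-231 cells seeded 2×10^3/well and used 3 days later. Loaded 1 h at 37 °C with 2 µM PBX calcium dye, 5% signal enhancer and 500 µM probenecid in PSS, pH 7.3. Compound pretreated 15 min at room temperature. Then 500 µM BAPTA, 10 µM CPA, and 0.5 mM CaCl2 700 s after CPA. Read-out: peak 2 height as % inhibition vs DMSO. 95% CI, n = 4.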
Target sequence in this assay (Q96D31 whole entry, looked up): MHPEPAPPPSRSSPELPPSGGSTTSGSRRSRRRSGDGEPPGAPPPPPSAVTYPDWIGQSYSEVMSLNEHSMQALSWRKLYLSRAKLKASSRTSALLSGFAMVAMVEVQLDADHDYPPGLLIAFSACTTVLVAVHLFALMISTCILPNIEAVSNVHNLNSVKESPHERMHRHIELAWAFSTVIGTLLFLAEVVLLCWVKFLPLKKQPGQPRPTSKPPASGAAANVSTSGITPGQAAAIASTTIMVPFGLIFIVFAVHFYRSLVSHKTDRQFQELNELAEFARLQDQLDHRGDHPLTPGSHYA

[5] = Stability of the compound in M1/M0 H2O; type: ADME
[6] = Solubility of the compound in alpha minimum essential medium; type: physicochemical
hERG (KCNH2) = hERG (KCNH2) (Homo sapiens, UniProt Q12809); assay: Inhibition of human ERG at 10 uM relative to control
[7] = Half life in mouse liver microsomes; type: ADME, microsome
[8] = biological target: Transient receptor potential cation channel subfamily M member 8 (Rattus norvegicus) (UniProt Q8R455); assay: Inhibition of rat TRPM8 expressed in HEK293 cells assessed as reduction in menthol-induced calcium flux up to 100 uM pretreated for 300 secs followed by menthol addition by calcium 4-dye based FLIPR assay; type: cell-based
How it was run: (§3)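 HEK293 cells transfected with rat TRPV1 or rat TRPM8 plasmid using Lipofectamine 2000, plated at 10,000/well and assayed 48 h after transfection. Calcium 4 dye loaded 30 min at 37 °C in PSS with 1.8 mM CaCl2. Compound added 300 s before agonist: capsaicin 100 nM for TRPV1, menthol 100 µM for TRPM8. Fluorescence read on FLIPR.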

[9] = Lipophilicity, log P of the compound; type: physicochemical; conditions: octanol/water
[10] = biological target: Transient receptor potential cation channel subfamily V member 1 (Rattus norvegicus) (UniProt O35433); assay: Inhibition of rat TRPV1 expressed in HEK293 cells assessed as reduction in capsaicin-induced calcium flux up to 100 uM pretreated for 300 secs followed by capsaicin addition by calcium 4-dye based FLIPR assay; type: cell-based; how it was run: as §3
[11] = biological target: Voltage-dependent L-type calcium channel subunit alpha-1D (Homo sapiens) (UniProt Q01668); assay: Inhibition of Cav1.3 (unknown origin) up to 100 uM
Voltage-dependent L-type calcium channel subunit alpha-1D (Homo sapiens), sequence (Q01668 whole entry): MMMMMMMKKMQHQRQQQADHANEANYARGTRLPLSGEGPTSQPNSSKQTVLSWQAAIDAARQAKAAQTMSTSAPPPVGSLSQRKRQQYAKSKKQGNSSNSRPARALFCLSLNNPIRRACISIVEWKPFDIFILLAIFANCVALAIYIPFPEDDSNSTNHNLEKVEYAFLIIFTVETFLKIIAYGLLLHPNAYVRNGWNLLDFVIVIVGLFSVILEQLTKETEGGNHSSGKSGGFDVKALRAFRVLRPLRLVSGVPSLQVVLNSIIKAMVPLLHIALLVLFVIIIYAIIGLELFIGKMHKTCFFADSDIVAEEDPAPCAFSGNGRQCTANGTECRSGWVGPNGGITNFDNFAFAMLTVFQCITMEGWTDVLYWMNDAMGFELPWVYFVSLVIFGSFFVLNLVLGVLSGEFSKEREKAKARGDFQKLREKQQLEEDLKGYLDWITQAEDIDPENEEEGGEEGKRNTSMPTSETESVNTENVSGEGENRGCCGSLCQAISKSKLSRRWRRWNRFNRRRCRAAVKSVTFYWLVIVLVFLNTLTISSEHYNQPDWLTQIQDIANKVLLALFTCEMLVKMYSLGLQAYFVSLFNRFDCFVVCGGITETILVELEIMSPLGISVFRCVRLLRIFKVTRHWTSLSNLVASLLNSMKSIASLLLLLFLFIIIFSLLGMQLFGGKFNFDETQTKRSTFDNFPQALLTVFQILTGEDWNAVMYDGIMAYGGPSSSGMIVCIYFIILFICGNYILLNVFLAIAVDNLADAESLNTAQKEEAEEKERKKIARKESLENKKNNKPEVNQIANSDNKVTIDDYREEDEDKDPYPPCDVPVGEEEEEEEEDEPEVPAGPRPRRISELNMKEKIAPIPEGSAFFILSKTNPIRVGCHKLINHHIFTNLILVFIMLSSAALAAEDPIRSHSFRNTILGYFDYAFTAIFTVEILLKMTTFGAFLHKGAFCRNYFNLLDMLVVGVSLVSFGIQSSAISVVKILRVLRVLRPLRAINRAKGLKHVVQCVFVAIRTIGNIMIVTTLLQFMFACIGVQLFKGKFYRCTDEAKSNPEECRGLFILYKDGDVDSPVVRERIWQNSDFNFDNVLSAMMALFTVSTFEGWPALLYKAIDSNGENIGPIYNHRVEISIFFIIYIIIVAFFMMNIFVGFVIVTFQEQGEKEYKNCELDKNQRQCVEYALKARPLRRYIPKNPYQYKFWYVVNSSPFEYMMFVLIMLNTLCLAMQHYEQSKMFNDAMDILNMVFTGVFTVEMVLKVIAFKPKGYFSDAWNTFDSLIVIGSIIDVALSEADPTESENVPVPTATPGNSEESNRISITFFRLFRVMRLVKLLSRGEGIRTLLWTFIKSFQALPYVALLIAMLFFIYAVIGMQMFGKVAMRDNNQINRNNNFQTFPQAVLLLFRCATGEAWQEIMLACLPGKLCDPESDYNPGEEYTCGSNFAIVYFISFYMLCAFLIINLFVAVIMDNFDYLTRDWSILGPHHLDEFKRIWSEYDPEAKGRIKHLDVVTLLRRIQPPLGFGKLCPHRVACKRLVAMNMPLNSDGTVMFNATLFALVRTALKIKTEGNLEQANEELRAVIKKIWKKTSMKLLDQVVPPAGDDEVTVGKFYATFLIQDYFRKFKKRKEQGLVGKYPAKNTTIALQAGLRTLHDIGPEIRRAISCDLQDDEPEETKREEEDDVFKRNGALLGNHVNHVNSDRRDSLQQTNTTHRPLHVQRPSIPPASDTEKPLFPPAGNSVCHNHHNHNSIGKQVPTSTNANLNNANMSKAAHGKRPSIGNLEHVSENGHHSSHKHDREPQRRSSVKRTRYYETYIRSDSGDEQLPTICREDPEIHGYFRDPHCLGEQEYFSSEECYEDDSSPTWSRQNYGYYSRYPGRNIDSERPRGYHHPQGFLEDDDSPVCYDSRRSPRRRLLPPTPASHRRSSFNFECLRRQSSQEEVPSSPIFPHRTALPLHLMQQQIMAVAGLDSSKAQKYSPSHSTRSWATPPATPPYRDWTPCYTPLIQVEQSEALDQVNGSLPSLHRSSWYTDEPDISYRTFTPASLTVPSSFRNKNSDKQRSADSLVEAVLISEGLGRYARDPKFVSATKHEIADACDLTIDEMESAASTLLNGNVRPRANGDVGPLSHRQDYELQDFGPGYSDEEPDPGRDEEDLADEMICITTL

[12] = biological target: T1, Calcium release-activated calcium channel protein 1; assay: Inhibition of […] Orai1-medited store operated calcium entry in human MDA-MB-231 cells at 100 uM pretreated for 15 mins followed by BAPTA addition by PBX dye based FLIPR assay relative to control; type: cell-based; how it was run: as §2
Target sequence in this assay (Q96D31 whole entry, looked up): as the sequence (Q96D31 whole entry, looked up) above

[13] = Inhibition of […] in thapsigargin-stimulated human Jurkat T cells assessed as blockade of intracellular calcium flux by fluo-4-AM dye based FLIPR assay; type: cell-based
[14] = Inhibition of CRAC in rat RBL2H3 cells assessed blockade of IP3-induced calcium flux pretreated for 30 to 60 mins followed by IP3 addition by Qpatch analysis; type: cell-based; conditions: RBL-2H3
[15] = Inhibition of CRAC in human Jurkat T cells assessed as increase in TG-stimulated intracellular calcium depletion measured every 8 secs by Ca2+ dye based fluorescence assay; type: cell-based
[16] = Inhibition of endoplasmic reticulum calcium channel in human MDA-MB-231 cells assessed as reduction in endoplasmic reticulum intracellular calcium release pretreated for 15 mins followed by SERCA inhibitor CPA addition measured after 700 secs by PBX dye based FLIPR assay; type: cell-based; how it was run: as §1
[17] = biological target: T1, Calcium release-activated calcium channel protein 1; assay: Inhibition of […] Orai1-medited store operated calcium entry in human MDA-MB-231 cells pretreated for 15 mins followed by BAPTA addition by PBX dye based FLIPR assay; type: cell-based; how it was run: as §2
Target sequence in this assay (Q96D31 whole entry): as the sequence (Q96D31 whole entry, looked up) above

Compound: CC1=C(c2cnc(NC(=O)c3c(F)cccc3F)cn2)CN(c2ncc(C)s2)CC1
- IC50 [14]: 400 nM

Compound: Cc1nnsc1C(=O)Nc1ccc(-n2nc(C(F)(F)F)cc2C(F)(F)F)cc1
- IC50 [15]: 10 nM

Compound: O=C(Cc1ccccc1)N1N=C(C(F)(F)F)CC1(O)c1ccccc1C(F)(F)F (centres undefined)
- IC50 [16]: 80000 nM
- IC50 [17]: 49000 nM

The next lines start with results.

- half-life [1]: 8.2 min
- inhibition [3]: inactive
- inhibition [4]: 11%
- Stability [5]: 93.2%
- solubility [6]: 16.8 µg/mL (≈ 44.4 µM)
- half-life [7]: 3.3 min
- inhibition [8]: inactive
- logP [9]: 4.4
- inhibition [10]: inactive
- inhibition [11]: inactive
- inhibition [12]: 37%
Compound: COc1cccc(C2(O)CC(C(F)(F)F)=NN2C(=O)Cc2ccccc2)c1 (centres undefined)
- inhibition (INH) [2]: Not Active
- inhibition (MDA-MB-231): inactive
- inhibition at 10 µM (hERG (KCNH2)): 9.1%

- IC50 [13]: 1400 nM
Compound: COc1ccc(OC)c(-c2ccc(NC(=O)c3ccncc3F)cc2)c1
